RBBP9 inhibitor – inhibitors of human serine hydrolase RBBP9; recombinant RBBP9, FP-Rh probe fluorescence polarization; inhibition, % at 7.94 µM; O75884; AID 1515; actives 0.2% (n = 220,000);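 active = inhibition above the campaign mean of all tested compounds plus 3 SD, cut at about 14% in these data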;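 also: plate controls were DMSO wells with RBBP9 for no effect and wells lacking RBBP9 protein for full effect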
Target sequence (O75884 whole entry, looked up): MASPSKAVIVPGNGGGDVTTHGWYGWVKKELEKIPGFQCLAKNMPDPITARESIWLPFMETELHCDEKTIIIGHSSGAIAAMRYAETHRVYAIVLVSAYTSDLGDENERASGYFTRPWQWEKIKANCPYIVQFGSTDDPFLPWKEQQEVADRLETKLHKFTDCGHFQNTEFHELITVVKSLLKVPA
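Measured by: FP readout at 525/598 nm; material: recombinant human RBBP9; also added: Serine-hydrolase probe FP-Rh, 375 nM pre-mixing; medium: Tris buffer pH 8.0, NaCl, Pluronic; replication: one well per compound; doses: one concentration, 7.94 µM nominal, 0.794% DMSO; timing: preincubation 30 min plus labeling 45 min at 25 °C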
Tb hexokinase – blocks Trypanosoma brucei hexokinase 1 activity; recombinant TbHK1, G6PDH-coupled NADH A340; actives 0.11% (n = 220,000); inhibition, % at 10 µM;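 active = inhibition of 50% or more in the single-dose primary screen; inactive = inhibition below 50%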
L929 necroptosis – L929 zVAD cell death inhibition. L929 zVAD necroptosis rescue, ATP luminescence, 24 h; with zVAD 60 µM. AID 1377. actives 0.38% (n = 220,000). viability rescue, % at 10 µM;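 active = activation, scaled between plate controls, above about 75%, limit read from the data; inactive = activation under that limit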;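 also: 0% = zVAD with DMSO and 100% = DMSO alone without zVAD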
PfM18AAP inh-1 – PfM18AAP enzyme inhibition; recombinant PfM18AAP, H-Glu-NHMec fluorogenic cleavage; actives 1.2% (n = 290,000); inhibition, % at 7.35 µM;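 active = inhibition above the campaign mean inhibition over all tested compounds plus 3 SD, cut at about 28% in these data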;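 also: 0% = plate median of test compound wells and 100% = 2 mM ZnCl2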
Lipid droplet – modulators of hepatic lipid droplet formation; AID 1656; AML12 mouse hepatocytes, oleate lipid droplets, BODIPY imaging; inhibition, % at 6.5 µM; actives 0.4% (n = 240,000);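 active = lipid droplet intensity inhibited by at least 50%, with more than 500 cells counted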
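Material – AML12 mouse liver cells · Also added – oleate loading, 100 µM · Compound dosing – 6.5 µM single-point dosing · Times – overnight treatment with compound plus oleate · Measured by – fluorescence imaging, 20x objective, two fields per well · Read-out – percent inhibition of filter-corrected integrated lipid droplet intensity per well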
TNF necrop inh – inhibitors of TNF-alpha induced necroptosis in Jurkat FADD-/- cells; actives 0.068% (n = 220,000); AID 463075; activation (protection from cell death), % at 10 µM; Jurkat FADD-/- TNF necroptosis rescue, ATP luminescence, 24 h; 0 = TNF only, 100 = no-TNF cells;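 active = activation, meaning protection from cell death, of at least 50% relative to plate controls; inactive = activation below 50%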;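 also: necroptosis triggered by 40 ng/mL TNF-alpha added together with compound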
PfM18AAP inh-2 – confirmation of Plasmodium falciparum M18 aspartyl aminopeptidase inhibitors; shares compounds with PfM18AAP inh-1; recombinant PfM18AAP, H-Glu-NHMec fluorogenic cleavage; inhibition, % at 7.35 µM; actives 28% (n = 2,400); AID 2170;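 active = mean inhibition over replicate wells above the hit cutoff set for the earlier primary screen, cut at about 29% in these data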;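 also: 0% = median of test compound wells and 100% = 2 mM ZnCl2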
CTSL1 counter – Cathepsin L (human) inhibition, confirmation; shares compounds with PfM18AAP inh-1; purified cathepsin L1, Z-Leu-Arg-MCA fluorescence; inhibition, % at 5.96 µM; 2,400 tested, under 10 active; AID 2178;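 active = average inhibition across replicates above the hit cutoff set in the earlier primary screen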;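 also: 0% = median of test compound wells and 100% = Z-Phe-Ala-diazomethylketone 1 µM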
The depositor's hits bear a star. An excerpt weighted towards active compounds, which were near 2% of everything screened.

`COc1ccc(S(=O)Cc2ccc(C(=O)NCc3cccc(OC)c3)o2)cc1` (stereo unspecified) gave PfM18AAP inh-1 -9 and Lipid droplet -10.
For COc1ccc(NC(=O)NNC(=O)c2ccc3ccccc3c2O)c(OC)c1 the results were PfM18AAP inh-1 36*, Lipid droplet -2, PfM18AAP inh-2 5 and CTSL1 counter 1.
For CCCC(=O)N(c1ccc2oc(=O)sc2c1)S(=O)(=O)c1cccs1 the results were RBBP9 inhibitor -14, Tb hexokinase 2, L929 necroptosis 2, PfM18AAP inh-1 37*, TNF necrop inh 0, PfM18AAP inh-2 -14 and CTSL1 counter -1.
CCN1CCN(C(=S)c2ccc(Cl)cc2)CC1 was read as RBBP9 inhibitor 10, Tb hexokinase -4, L929 necroptosis 0, PfM18AAP inh-1 44*, Lipid droplet 5, TNF necrop inh 0, PfM18AAP inh-2 36* and CTSL1 counter 0.
For O=C(NNc1cccc(Cl)n1)Nc1ccc(Cl)cc1 the results were RBBP9 inhibitor -3, Tb hexokinase 0, L929 necroptosis 0, PfM18AAP inh-1 56*, TNF necrop inh 0, PfM18AAP inh-2 36* and CTSL1 counter -2.
`C/C(=N\NC(=O)c1cc(O)ccc1O)c1cccc(NC(=O)c2cccc(Cl)c2)c1` gave PfM18AAP inh-1 16 and Lipid droplet -42.
For COc1ccccc1/C=C1\Oc2cc(OC(=O)N3CCOCC3)ccc2C1=O the results were RBBP9 inhibitor -2, Tb hexokinase -7, L929 necroptosis 0, PfM18AAP inh-1 -1, Lipid droplet 12 and TNF necrop inh 3.
`O=C1OCC2=C1C(c1ccc(F)cc1)CC(=O)N2c1ccccc1` (stereo unspecified) gave RBBP9 inhibitor -1, Tb hexokinase -5, L929 necroptosis -1, PfM18AAP inh-1 15, Lipid droplet 2 and TNF necrop inh 0.
`CCOc1ccc(Br)cc1S(=O)(=O)Nc1ncn[nH]1` gave PfM18AAP inh-1 1 and Lipid droplet 14.
Screening Cc1cccc(N=C(NO)c2nonc2N)c1 returned RBBP9 inhibitor -5, Tb hexokinase -2, PfM18AAP inh-1 33*, Lipid droplet 7, TNF necrop inh -12, PfM18AAP inh-2 13 and CTSL1 counter -2.
Cc1nnc(N/N=C\c2ccc(-c3cccc(C(=O)O)c3)o2)n1N was read as RBBP9 inhibitor -4, Tb hexokinase -40, L929 necroptosis 0, PfM18AAP inh-1 51*, Lipid droplet 21, TNF necrop inh -2, PfM18AAP inh-2 5 and CTSL1 counter -2.
`Cc1ccn2c(C(=O)NN=C3CCCCCCC3)c(C)nc2c1` gave RBBP9 inhibitor 1, Tb hexokinase -5, L929 necroptosis -1, PfM18AAP inh-1 5, Lipid droplet 22 and TNF necrop inh 1.
Fc1cccc(C[n+]2csc3ccccc32)c1 was read as RBBP9 inhibitor -11, Tb hexokinase 20, L929 necroptosis 0, PfM18AAP inh-1 34*, TNF necrop inh -16, PfM18AAP inh-2 6 and CTSL1 counter 0.
Screening O=C(O)CCC(=O)c1ccc2c(c1)OCCO2 returned RBBP9 inhibitor -7, Tb hexokinase -4, L929 necroptosis 0, PfM18AAP inh-1 -5 and TNF necrop inh 0.
For COc1cc(/C=C/C(=O)c2c(O)cc(C)oc2=O)cc(OC)c1O the results were RBBP9 inhibitor -12, Tb hexokinase -34, L929 necroptosis 5, PfM18AAP inh-1 42*, TNF necrop inh 4, PfM18AAP inh-2 -16 and CTSL1 counter -2.
Screening Cc1ccc(C)c(NC(=O)NNC(=O)c2cc3occc3[nH]2)c1 returned PfM18AAP inh-1 49*, Lipid droplet 9, PfM18AAP inh-2 29* and CTSL1 counter -3.
Screening O=C(N/N=C\c1c(O)ccc2ccccc12)c1ccc(S(=O)(=O)N2CCCCC2)cc1 returned RBBP9 inhibitor 8, Tb hexokinase 1, L929 necroptosis 70, PfM18AAP inh-1 9, Lipid droplet -18 and TNF necrop inh -7.

Compound activity deposited in PubChem by several laboratories.
